Data taken from ChEMBL document CHEMBL1157289, “Antiparasitic activity of some xanthones and biflavonoids from the root bark of Garcinia livingstonei” (J Nat Prod, 2006).

Columns and labels:
[1] = system: Trypanosoma brucei brucei; assay: Antitrypanosomal activity against Trypanosoma brucei brucei; type: functional, organism-based
[2] = system: Trypanosoma cruzi; assay: Antitrypanosomal activity against Trypanosoma cruzi in mouse peritoneal macrophages; type: functional, organism-based
Procedure, shortened: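 Primary mouse peritoneal macrophages, 30 000/well, infected after 24 h with about 10 000 trypomastigotes alongside 4-fold drug dilutions. 7 days at 37 °C, 5% CO2.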

[3] = system: Leishmania infantum; assay: Antileishmanial activity against Leishmania infantum MHOM/MA(BE)/67 amastigotes in mouse peritoneal macrophages; type: functional, organism-based
Procedure, shortened: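 Amastigotes from serially passaged Syrian hamster infection; macrophages elicited by intraperitoneal 2% starch, harvested 24-48 h later. 5-day incubation; Giemsa-stained microscopic count; % reduction of parasite burden vs control, IC50 determined.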

[4] = system: Plasmodium falciparum; assay: Antiplasmodial activity against chloroquine-sensitive Plasmodium falciparum Ghana by LDH reporter assay; type: functional, organism-based
[5] = system: MRC5; assay: Cytotoxicity against human MRC5 cells by alamar-blue assay; type: cell-based
Procedure, shortened: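 Cells seeded at 5000/well, washed after 24 h, then given 4-fold dilutions in RPMI + 5% FCS, final DMSO below 0.5%. 7 days at 37 °C, 5% CO2, untreated controls included.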

[6] = system: Trypanosoma cruzi; assay: Antitrypanosomal activity against Trypanosoma cruzi trypomastigotes assessed as immobilized trypomastigotes after 48 hrs; type: functional
[7] = Cytotoxicity in Leishmania infantum MHOM/MA(BE)/67 amastigotes infected mouse peritoneal macrophages; type: cell-based; details: macrophage

| Compound | IC50 [1] [µM] | IC50 [2] [µM] | IC50 [3] [µM] | IC50 [4] [µM] | IC50 [5] [µM] | MC100 [6] [µM] | Activity [7] |
| --- | --- | --- | --- | --- | --- | --- | --- |
| COc1ccc([C@@H]2CC(=O)c3c(O)cc(O)c([C@@H]4C(=O)c5c(O)cc(O)cc5O[C@H]4c4ccc(O)cc4)c3O2)cc1 | 28.3 | 34.7 | > 64 | 6 | 38 | – | – |
| C=CC(C)(C)c1cc(O)c2oc3c4c(ccc3c(=O)c2c1O)C=CC(C)(C)O4 | – | – | – | – | – | 8 | – |
| CC(C)=CCCC1(C)C=Cc2c(cc(O)c3c(=O)c4cccc(O)c4oc23)O1 (stereo not drawn) | 5 | 8 | > 64 | 52 | > 64 | – | – |
| CC1=C[C@H](c2cc(O)c3c(=O)c4cccc(O)c4oc3c2O)[C@](C)(/C=C/c2cc(O)c3c(=O)c4cccc(O)c4oc3c2O)CC1 [GARCILIVIN A] | 0.4 | 4 | 32 | 6.7 | 2 | – | Toxic |
| CC1=C[C@@H](c2cc(O)c3c(=O)c4cccc(O)c4oc3c2O)[C@](C)(/C=C/c2cc(O)c3c(=O)c4cccc(O)c4oc3c2O)CC1 [GARCIVILIN C] | 7.7 | 39.2 | > 64 | > 64 | 52.3 | – | – |
| O=C1c2c(O)cc(O)cc2O[C@H](c2ccc(O)cc2)[C@H]1c1c(O)cc(O)c2c(=O)cc(-c3ccc(O)c(O)c3)oc12 [MORELLOFLAVONE] | – | – | – | – | > 64 | – | – |

Second part, led by results:

| IC50 [1] [µM] | IC50 [2] [µM] | IC50 [3] [µM] | IC50 [4] [µM] | Compound | IC50 [5] [µM] | MC100 [6] [µM] | Activity [7] |
| --- | --- | --- | --- | --- | --- | --- | --- |
| 0.87 | 7 | 27 | 10 | CC(C)=CCc1cc(O)c2c(=O)c3cccc(O)c3oc2c1O | > 32 | – | – |
| 2 | 5.7 | > 64 | 59 | CC(C)=CCC/C(C)=C/Cc1c(O)cc(O)c2c(=O)c3cccc(O)c3oc12 | > 64 | – | – |
